How the values were obtained:
[1] = Growth inhibition of human SNB cells after 48 hrs by SRB assay; format: functional
In short: (§1)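 NCI five-dose assay against the ~60-cell-line panel (nine cancer types). Tenfold dilutions from 10−4 to 10−8 M were used with continuous 48-h exposure and SRB absorbance readout. Percent growth was computed from time-zero, control and treated absorbances. GI50 is the concentration giving 50% lower net protein increase than controls. Values not reached are reported as beyond the tested range.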

[2] = Growth inhibition of human HOP92 cells after 48 hrs by SRB assay; format: functional; details: HOP-92, 48 h; for TGI: read-out: pTGI (converted); in short: as §1
[3] = Growth inhibition of human RXF393 cells after 48 hrs by SRB assay; format: functional; details: RXF 393, 48 h; in short: as §1
[4] = Acute toxicity in ip dosed white mouse; format: organism-based; details: in vivo
In short: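 White male mice, 23-25 g, dosed intraperitoneally with compound dissolved in 0.9% NaCl saline plus 1-2 drops Polysorbate 80 (Tween-80). Solutions prepared immediately before use. Doses ranged 100-1000 mg/kg, testing 4 or 5 doses with 6 animals per dose. LD50 derived by the Litchfield-Wilcoxon method.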

[5] = system: Trypanosoma brucei brucei; assay: Antitrypanosomal activity against bloodstream form of Trypanosoma brucei brucei strain 90-13 assessed as inhibition of parasite growth at 10 ug/ml after 72 hrs by resazurin reduction test; format: functional; details: strain 90-13, 72 h
In short: (§2)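 Trypanosoma brucei brucei 90-13 bloodstream forms, grown in HMI9 with 10% FCS at 37 °C under 5% CO2. Log-phase parasites were seeded at 10^5 cells/mL with or without inhibitor, with stocks prepared in DMSO. After 72 h, resazurin was added and fluorescence was read at 530/590 nm after a further 4 h. Percent growth inhibition was calculated versus drug-free parasites, with DMSO as control.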

CAKI-1 [6] = assay: Growth inhibition of human CAKI-1 cells after 48 hrs by SRB assay; format: functional; details: CAKI-1, 48 h; in short: as §1
[7] = Growth inhibition of human Hs 578T cells after 48 hrs by SRB assay; format: functional; in short: as §1
[8] = Growth inhibition of human UO31 cells after 48 hrs by SRB assay; format: functional; details: UO-31, 48 h
In short: (§3)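 NCI ~60-cell-line five-dose screen. Cells were preincubated 24-48 h, then given compound at 10-fold dilutions from 10^-4 to 10^-8 M with 48 h continuous exposure. SRB protein stain was read by absorbance at time zero, in untreated control and with drug. GI50 was derived from [(Ti-Tz)/(C-Tz)]x100=50, TGI from Ti=Tz, and LC50 from [(Ti-Tz)/Tz]x100=-50.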

[9] = Growth inhibition of human OVCAR4 cells after 48 hrs by SRB assay; format: functional; details: OVCAR-4, 48 h; in short: as §1
OVCAR-3 [10] = assay: Growth inhibition of human OVCAR3 cells after 48 hrs by SRB assay; format: functional; details: OVCAR-3, 48 h; in short: as §1
SNB-75 [11] = assay: Growth inhibition of human SNB75 cells after 48 hrs by SRB assay; format: functional; details: SNB-75, 48 h; in short: as §1
Malme-3M = assay: Growth inhibition of human MALME-3M cells after 48 hrs by SRB assay; format: functional; in short: as §1
NCI-H322M = assay: Growth inhibition of human NCI-H322M cells after 48 hrs by SRB assay; format: functional; in short: as §1
[12] = Growth inhibition of human SF539 cells after 48 hrs by SRB assay; format: functional; details: SF-539, 48 h; in short: as §1
TK-10 = assay: Growth inhibition of human TK10 cells after 48 hrs by SRB assay; format: functional; details: TK-10, 48 h; in short: as §3
ACHN = assay: Growth inhibition of human ACHN cells after 48 hrs by SRB assay; format: functional; in short: as §1
U-251 = assay: Growth inhibition of human U251 cells after 48 hrs by SRB assay; format: functional; details: U-251, 48 h; in short: as §3
[13] = system: Trypanosoma brucei brucei; assay: Antitrypanosomal activity against bloodstream form of Trypanosoma brucei brucei strain 90-13 assessed as inhibition of parasite growth at 1 ug/ml after 72 hrs by resazurin reduction test; format: functional; details: strain 90-13, 72 h; in short: as §2
SR = assay: Growth inhibition of human SR cells after 48 hrs by SRB assay; format: functional; in short: as §3
[14] = Growth inhibition of human UO31 cells at 10 uM after 48 hrs by SRB assay; values are per cent of control; details: UO-31, 48 h
SNB-75 [15] = assay: Growth inhibition of human SNB75 cells at 10 uM after 48 hrs by SRB assay; values are per cent of control; details: SNB-75, 48 h
[16] = Growth inhibition of human SF539 cells at 10 uM after 48 hrs by SRB assay; values are per cent of control; details: SF-539, 48 h
CAKI-1 [17] = assay: Growth inhibition of human CAKI-1 cells at 10 uM after 48 hrs by SRB assay; values are per cent of control; details: CAKI-1, 48 h
OVCAR-3 [18] = assay: Growth inhibition of human OVCAR3 cells at 10 uM after 48 hrs by SRB assay; values are per cent of control; details: OVCAR-3, 48 h
A549 = assay: Growth inhibition of human A549/ATCC cells at 10 uM after 48 hrs by SRB assay; values are per cent of control; details: A549, 48 h
CCRF-CEM = assay: Growth inhibition of human CCRF-CEM cells at 10 uM after 48 hrs by SRB assay; format: functional; details: read-out: GI
In short: (§4)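 NCI one-dose screen across roughly 60 human tumour cell lines. Cells were preincubated 24–48 h, then treated with a single 10−5 M concentration for 48 h. Growth was read with the SRB protein-binding dye and reported as percent growth versus untreated controls. Negative values indicate cell kill.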

[19] = Growth inhibition of human […] cells at 10 uM after 48 hrs by SRB assay; format: functional; details: read-out: GI; in short: as §4

## COc1ccc2cc(C(=O)OC(C)C)sc(=O)c2c1OC
[1]
  GI50: 23.4 µM
[1]; read-out: pTGI (converted)
  TGI: 53.7 µM
[2]
  GI50: 28.8 µM
  TGI: 85.1 µM
[3]
  GI50: 20 µM
[3]; read-out: pTGI (converted)
  TGI: 45.7 µM

## COc1ccc2cc(C(=O)Nc3nc(-c4ccccc4)cs3)sc(=O)c2c1OC
[4]
  LD50: 515 mg/kg
[5]
  inhibition at 10 µg/mL: 11.3%
CAKI-1 [6]
  GI50: 0.24 µM
CAKI-1 [6]; read-out: pTGI (converted)
  TGI: 1.78 µM
[7]
  GI50: 2.63 µM
[7]; read-out: pTGI (converted)
  TGI: 4.37 µM
[8]
  GI50: 1.95 µM
[8]; read-out: pTGI (converted)
  TGI: 3.09 µM
[9]
  GI50: 1.86 µM
OVCAR-3 [10]
  GI50: 1.91 µM
OVCAR-3 [10]; read-out: pTGI (converted)
  TGI: 3.72 µM
SNB-75 [11]
  GI50: 1.58 µM
SNB-75 [11]; read-out: pTGI (converted)
  TGI: 3.55 µM
Malme-3M
  GI50: 1.95 µM
Malme-3M; read-out: pTGI (converted)
  TGI: 8.32 µM
NCI-H322M; read-out: GI50
  GI50: 1.28 µM
NCI-H322M; read-out: pGI50 (converted)
  GI50: 1.29 µM
NCI-H322M; read-out: pTGI (converted)
  TGI: 5.62 µM
[12]
  GI50: 1.78 µM
[12]; read-out: pTGI (converted)
  TGI: 3.63 µM
TK-10
  GI50: 2.09 µM
TK-10; read-out: pTGI (converted)
  TGI: 3.8 µM
ACHN
  GI50: 2.04 µM
ACHN; read-out: pTGI (converted)
  TGI: > 100 µM
U-251
  GI50: 2 µM
U-251; read-out: pTGI (converted)
  TGI: 4.47 µM
[13]
  inhibition at 1 µg/mL: 28.6%
SR
  GI50: 2.75 µM
SR; read-out: pTGI (converted)
  TGI: > 100 µM
[2]
  GI50: 1.29 µM
  TGI: 3.16 µM
[14]
  growth percent at 10 µM: -65.5%
SNB-75 [15]
  growth percent at 10 µM: -43.8%
[16]
  growth percent at 10 µM: -48%
CAKI-1 [17]
  growth percent at 10 µM: -70.8%
OVCAR-3 [18]
  growth percent at 10 µM: -67%
A549
  growth percent at 10 µM: -50.8%

## O=C(Nc1ccc(O)cc1)c1cc2ccccc2c(=O)s1
CCRF-CEM
  inhibition of growth at 10 µM: -28%
[19]
  inhibition of growth at 10 µM: -11%
[14]
  growth percent at 10 µM: -62.1%
